In ChEMBL document CHEMBL1131041 (J Med Chem, 1998):

Tests used:
[1] = biological target: Delta-type opioid receptor (Mus musculus) (UniProt P32300); assay: Displacement of DPDPE from Opioid receptor delta 1 of mouse vas deferens (MVD)smooth muscle
In short: (§1)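 Mouse vas deferens (male ICR, 25–40 g) in Mg-free oxygenated Krebs at 37 °C, 0.5 g tension; transmural 0.1 Hz, 2-ms pulses, supramaximal voltage. Control DPDPE curve first; then 1 μM compound 30 min, 30 min wash, cumulative DPDPE curve (3-min steps) repeated. IC50 ratio = shifted/control IC50; Ke = [antagonist]/(ratio − 1); n ≥ 3.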

[2] = Relative affinity for guinea pig kappa1 and rat delta receptors
Mu-type opioid receptor = Mu-type opioid receptor (Rattus norvegicus, UniProt P33535); assay: Displacement of [3H]DAMGO from Opioid receptor mu 1 of rat brain membranes; assay type: cell membranes, Membrane
In short: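 Rat brain membranes labelled with [3H]DAMGO. Incubation 4 h at 25 °C in 50 mM Tris-HCl pH 7.4 with protease inhibitor cocktail. Nonspecific binding defined with 20 μM levallorphan. 8–10 test concentrations, run twice; IC50 and slope factor derived.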

[3] = biological target: T1, Delta-type opioid receptor (Rattus norvegicus, UniProt P33533); assay: Displacement of [3H]DADLE from Opioid receptor delta 1 of rat brain membranes (DAMGO quenching mu receptor); assay type: cell membranes, Membrane
In short: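 Rat brain membranes labelled with [3H]DADLE. Incubation 3–4 h at 25 °C in 10 mM Tris-HCl pH 7.4 with 100 mM choline chloride, 3 mM MnCl2, 100 nM DAMGO (μ block) and protease inhibitors. Levallorphan 20 μM for nonspecific binding. 8–10 concentrations, duplicate runs.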

[4] = biological target: T1, Delta-type opioid receptor; assay: Displacement of [3H]DADLE from morphine-insensitive Opioid receptor delta 1 (presence of 50 nM morphine) of rat brain membranes; assay type: cell membranes, Membrane
In short: (§2)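 Rat brain membranes pretreated with (+)-trans-[…], labelled with 2.0 nM [3H]DADLE, plus 50 nM morphine (δcx-2) or 300 nM DELT-II (δcx-1). Incubation 4–6 h at 25 °C in 10 mM Tris-HCl pH 7.4 with 100 mM NaCl, 3 mM MnCl2, 2 μM GTP, 5 mM 2-mercaptoethanol and protease inhibitors. 8–10 concentrations, twice.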

[5] = Selectivity for mu receptor of guinea pig Ileum (GPI) and delta receptor of delta opioid receptor of mouse vas deferens (MVD) smooth muscle preparation; assay type: tissue-based
[6] = biological target: T2, Kappa-type opioid receptor (Cavia porcellus, UniProt P41144); assay: Displacement of [125I]OXY from Opioid receptor kappa 2b of guinea pig brain membranes (pretreated with BIT(mu) and FIT(delta) and in the presence of (-)U50,488)
In short: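 Guinea pig brain membranes depleted of μ/δ sites by BIT and FIT, labelled with 0.01 nM [125I]IOXY in presence of 5 μM (−)U50,488. Incubation 4–6 h at 4 °C in 50 mM Tris-HCl pH 7.4 with 10 mM NaCl, protease inhibitors and 1 μg/mL captopril.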

[7] = biological target: Mu-type opioid receptor (Mus musculus) (UniProt P42866); assay: Compound was tested for antagonist activity against Opioid receptor mu 1 on electrically stimulated guinea pig ileal longitudinal muscle myenteric plexus (GPI) using PL017 as antagonist ligand. IC50 ratio = IC50(agonist)/IC50 (control); assay type: functional; settings: Cavia porcellus; target entry is the homologue from another species
In short: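 Guinea pig ileum longitudinal muscle–myenteric plexus (male Hartley, 250–500 g) in oxygenated Krebs at 37 °C, 1 g tension; 0.1 Hz, 0.4-ms pulses, supramaximal voltage. Control PL-017 curve first; 1 μM compound 30 min, 30 min wash, cumulative PL-017 curve repeated. IC50 ratio = antagonized/unantagonized IC50; n ≥ 3.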

Cavia porcellus [8] = species: Cavia porcellus; assay: (§3) Partial agonist activity expressed as inhibition of contraction of guinea pig ileal longitudinal muscle myenteric plexus (GPI) at 1 uM conc.; assay type: functional, Muscle tissue
In short: (§4)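 Agonist action on electrically driven tissues at 37 °C: GPI (1 g tension, 0.4-ms pulses) and Mg-free MVD (0.5 g, 2-ms pulses), 0.1 Hz. Percent inhibition of contraction height read 10 min after 1 μM compound; for stronger agonists, IC50 from concentration–response curves (2–4 tissues, nonlinear least squares). Selectivity = GPI IC50/MVD IC50.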

[9] = biological target: Opioid receptors; mu & delta (Rattus norvegicus) (UniProt P33533+P33535); assay: Relative affinity for mu and delta receptors in rat brain membranes; assay type: cell membranes
[10] = biological target: Delta-type opioid receptor (Mus musculus) (UniProt P32300); assay: Displacement of DPDPE from Opioid receptor delta 1 of mouse vas deferens (MVD) smooth muscle; in short: as §1
Cavia porcellus [11] = species: Cavia porcellus; assay: Binding affinity of compound was measured on electrically stimulated guinea pig ileal longitudinal muscle myenteric plexus (GPI) preparation using PL017 as standard antagonist; assay type: functional; settings: Muscle tissue
In short: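 Electrically stimulated guinea pig ileum longitudinal muscle–myenteric plexus (male Hartley, 250–500 g) in oxygenated Krebs at 37 °C, 1 g tension; 0.1 Hz, 0.4-ms pulses. Tissue preincubated 30 min with 1 μM compound, washed 30 min, then cumulative PL-017 curve repeated. Ke = [antagonist]/(IC50 ratio − 1); n ≥ 3.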

[12] = biological target: T2, Kappa-type opioid receptor; assay: Displacement of [3H]U-69593 from Opioid receptor kappa 1 of guinea pig brain membranes (pretreated with BIT and FIT to block mu and delta sites)
In short: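 Guinea pig brain membranes pretreated with BIT and FIT, labelled with [3H]U69,593. Incubation 4–6 h at 25 °C in 50 mM Tris-HCl pH 7.4 with protease inhibitors and 1 μg/mL captopril. Nonspecific binding with 1 μM U69,593. 8–10 concentrations, twice.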

[13] = biological target: T1, Delta-type opioid receptor; assay: Displacement of [3H]DADLE from morphine-sensitive Opioid receptor delta 1 (presence of 300 nM DELT-II) of rat brain membranes; assay type: cell membranes, Membrane; in short: as §2
Mus musculus [14] = species: Mus musculus; assay: (§5) Partial agonist activity expressed as inhibition of contraction of mouse vas deferens (MVD) smooth muscle at 1 uM conc.; assay type: functional, Muscle tissue; in short: as §4
Cavia porcellus [15] = species: Cavia porcellus; assay: as §3; assay type: functional, organism-based; settings: Muscle tissue; in short: as §4
[16] = biological target: Opioid receptors; mu & delta (Homo sapiens) (UniProt P41143+P35372); assay: IC50 selectivity for mu receptor of guinea pig Ileum (GPI) and delta receptor of delta opioid receptor of mouse vas deferens (MVD) smooth muscle preparation; assay type: tissue-based; in short: as §4
Mus musculus [17] = species: Mus musculus; assay: as §5; assay type: functional, organism-based; settings: Muscle tissue; in short: as §4

T2 sequence (P41144 whole entry): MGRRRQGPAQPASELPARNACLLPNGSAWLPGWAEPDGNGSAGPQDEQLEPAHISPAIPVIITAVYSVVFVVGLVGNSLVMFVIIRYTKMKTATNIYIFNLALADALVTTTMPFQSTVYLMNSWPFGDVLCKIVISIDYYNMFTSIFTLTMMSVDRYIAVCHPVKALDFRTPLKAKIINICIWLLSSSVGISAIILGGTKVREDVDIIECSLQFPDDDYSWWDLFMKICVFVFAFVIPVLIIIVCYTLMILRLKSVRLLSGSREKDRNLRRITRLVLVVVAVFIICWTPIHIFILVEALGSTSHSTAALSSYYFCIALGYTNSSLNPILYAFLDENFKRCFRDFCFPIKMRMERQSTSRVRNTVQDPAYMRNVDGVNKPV
Delta-type opioid receptor (Mus musculus), sequence (P32300 whole entry): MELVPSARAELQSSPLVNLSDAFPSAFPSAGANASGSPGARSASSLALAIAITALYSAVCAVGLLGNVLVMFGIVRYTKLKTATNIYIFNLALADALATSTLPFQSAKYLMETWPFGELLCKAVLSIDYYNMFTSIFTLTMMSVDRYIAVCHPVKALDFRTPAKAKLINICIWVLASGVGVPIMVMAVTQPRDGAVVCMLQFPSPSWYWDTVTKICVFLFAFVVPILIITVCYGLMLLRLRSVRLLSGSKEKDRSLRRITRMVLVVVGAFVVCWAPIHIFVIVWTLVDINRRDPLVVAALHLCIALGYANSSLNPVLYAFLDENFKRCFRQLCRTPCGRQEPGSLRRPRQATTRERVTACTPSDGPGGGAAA
Mu-type opioid receptor, sequence (P33535 whole entry): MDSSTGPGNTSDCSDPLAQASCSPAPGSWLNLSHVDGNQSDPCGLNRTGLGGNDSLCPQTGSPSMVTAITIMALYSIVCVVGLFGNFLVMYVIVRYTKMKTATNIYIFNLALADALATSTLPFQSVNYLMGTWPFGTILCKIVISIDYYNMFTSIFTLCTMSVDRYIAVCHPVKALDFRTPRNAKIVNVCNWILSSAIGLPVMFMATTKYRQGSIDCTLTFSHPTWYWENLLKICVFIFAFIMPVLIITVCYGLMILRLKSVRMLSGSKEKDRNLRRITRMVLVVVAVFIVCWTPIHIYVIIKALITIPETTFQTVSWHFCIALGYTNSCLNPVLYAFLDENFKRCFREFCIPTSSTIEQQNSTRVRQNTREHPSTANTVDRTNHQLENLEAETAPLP
Mu-type opioid receptor (Mus musculus), sequence (P42866 whole entry): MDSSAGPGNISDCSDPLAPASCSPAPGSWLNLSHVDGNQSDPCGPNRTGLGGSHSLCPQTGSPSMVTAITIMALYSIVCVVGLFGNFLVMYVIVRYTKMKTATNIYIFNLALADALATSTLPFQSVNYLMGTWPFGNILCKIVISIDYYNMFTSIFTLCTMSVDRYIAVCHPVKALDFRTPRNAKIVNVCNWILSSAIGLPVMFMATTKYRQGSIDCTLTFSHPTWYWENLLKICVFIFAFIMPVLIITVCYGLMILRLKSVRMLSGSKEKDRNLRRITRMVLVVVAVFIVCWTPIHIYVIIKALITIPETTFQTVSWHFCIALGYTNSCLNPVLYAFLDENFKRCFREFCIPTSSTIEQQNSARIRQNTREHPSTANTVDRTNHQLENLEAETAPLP
T1 sequence (P33533 whole entry): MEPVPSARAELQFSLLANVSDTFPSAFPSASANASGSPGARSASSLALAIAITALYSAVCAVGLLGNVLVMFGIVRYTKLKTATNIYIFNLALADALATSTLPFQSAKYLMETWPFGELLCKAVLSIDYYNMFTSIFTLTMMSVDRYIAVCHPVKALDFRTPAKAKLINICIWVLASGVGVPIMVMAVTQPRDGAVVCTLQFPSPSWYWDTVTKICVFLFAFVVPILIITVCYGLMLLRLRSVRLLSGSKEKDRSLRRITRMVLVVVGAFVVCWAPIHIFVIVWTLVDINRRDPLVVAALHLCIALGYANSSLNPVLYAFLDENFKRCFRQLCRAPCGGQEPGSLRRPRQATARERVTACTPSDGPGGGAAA
Opioid receptors; mu & delta (Rattus norvegicus), sequence (P33533 whole entry, looked up): as the sequence (P33533 whole entry) above
Opioid receptors; mu & delta (Rattus norvegicus), sequence (P33535 whole entry, looked up): as the sequence (P33535 whole entry) above
Opioid receptors; mu & delta (Homo sapiens), sequence (P35372 whole entry, looked up): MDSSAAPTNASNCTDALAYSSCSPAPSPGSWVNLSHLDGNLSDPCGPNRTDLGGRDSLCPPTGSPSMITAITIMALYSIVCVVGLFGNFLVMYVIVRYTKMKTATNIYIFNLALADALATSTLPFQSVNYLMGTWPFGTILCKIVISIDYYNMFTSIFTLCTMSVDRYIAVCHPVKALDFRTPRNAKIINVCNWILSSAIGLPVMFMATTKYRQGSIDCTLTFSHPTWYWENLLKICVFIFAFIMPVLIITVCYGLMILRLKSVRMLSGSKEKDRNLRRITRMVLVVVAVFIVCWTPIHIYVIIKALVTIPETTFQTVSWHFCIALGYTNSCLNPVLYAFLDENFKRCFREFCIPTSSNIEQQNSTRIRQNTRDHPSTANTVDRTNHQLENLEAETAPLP
Opioid receptors; mu & delta (Homo sapiens), sequence (P41143 whole entry, looked up): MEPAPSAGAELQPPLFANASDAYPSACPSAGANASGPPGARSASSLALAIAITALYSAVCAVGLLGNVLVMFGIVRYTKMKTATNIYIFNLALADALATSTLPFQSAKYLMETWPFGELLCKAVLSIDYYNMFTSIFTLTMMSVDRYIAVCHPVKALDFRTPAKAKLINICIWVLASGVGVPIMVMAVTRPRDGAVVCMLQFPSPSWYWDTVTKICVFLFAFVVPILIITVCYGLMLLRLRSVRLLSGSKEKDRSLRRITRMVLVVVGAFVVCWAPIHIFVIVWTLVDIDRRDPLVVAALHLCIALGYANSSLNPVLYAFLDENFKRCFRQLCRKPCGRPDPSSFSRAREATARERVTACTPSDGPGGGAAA

Structure (SMILES)	Ke [1]	Selectivity ratio [2]	Ki (Mu-type opioid receptor)	Ki [3]	Ki [4]	Selectivity ratio [5]	Ki [6]	Ratio [7]	Max response (Cavia porcellus [8])	Selectivity ratio [9]	Ratio [10]	Ke (Cavia porcellus [11])	Ki [12]	Ki [13]	Max response (Mus musculus [14])	IC50 (Cavia porcellus [15])	Selectivity ratio [16]	IC50 (Mus musculus [17])
Oc1ccc2c3c1OC1c4[nH]c5cccc(-c6ccccc6)c5c4C[C@@]4(O)[C@@H](C2)N(CC2CC2)CC[C@]314 (some centres undefined)	66 nM	57	1.51 µM	0.0524 µM	0.127 µM	11	0.435 µM	2.4	0%	29	16	710 nM	2.97 µM	0.284 µM	22%			
Oc1ccc2c3c1OC1c4[nH]c5ccc(-c6ccccc6)cc5c4C[C@@]4(O)[C@@H](C2)N(CC2CC2)CC[C@]314 (some centres undefined)	9.4 nM	22	0.165 µM	0.0158 µM	0.0247 µM	12	0.186 µM		0%	10	110	110 nM	0.354 µM	0.121 µM	25%			
Oc1ccc2c3c1OC1c4[nH]c5ccc(OCc6ccccc6)cc5c4C[C@@]4(O)[C@@H](C2)N(CC2CC2)CC[C@]314 (some centres undefined)	4.8 nM	19	0.081 µM	0.0044 µM	0.0017 µM	117	0.0858 µM	2.8	24%	18	210	560 nM	0.0821 µM	0.0149 µM	35%			
Oc1ccc2c3c1OC1c4[nH]c5cccc(Oc6ccccc6)c5c4C[C@@]4(O)[C@@H](C2)N(CC2CC2)CC[C@]314 (some centres undefined)	17 nM	19	1.43 µM	0.0679 µM	0.114 µM	35	0.353 µM	2.7	28%	21		590 nM	1.31 µM	0.395 µM	27%			
Oc1ccc2c3c1OC1c4[nH]c5cccc(OCc6ccccc6)c5c4C[C@@]4(O)[C@@H](C2)N(CC2CC2)CC[C@]314 (some centres undefined)		36	0.36 µM	0.0148 µM	0.0172 µM		0.109 µM		86%	24			0.539 µM	0.0741 µM	70%			
Oc1ccc2c3c1OC1c4[nH]c5ccc(Oc6ccccc6)cc5c4C[C@@]4(O)[C@@H](C2)N(CC2CC2)CC[C@]314 (some centres undefined)	11 nM	4	0.292 µM	0.0179 µM	0.0049 µM	70	0.199 µM		8%	16	93	770 nM	0.0752 µM	0.204 µM	11%			
Oc1ccc2c3c1O[C@H]1c4[nH]c5ccccc5c4C[C@@]4(O)[C@@H](C2)N(CC2CC2)CC[C@]314 [NALTRINDOLE]	0.49 nM			0.00029 µM	0.00024 µM		0.0199 µM		18%			43 nM	0.0341 µM	0.0123 µM	16%			
Oc1ccc2c3c1OC1c4[nH]c5c(Oc6ccccc6)cccc5c4C[C@@]4(O)[C@@H](C2)N(CC2CC2)CC[C@]314 (some centres undefined)	0.25 nM	47	0.0342 µM	0.00071 µM	0.00061 µM		0.0568 µM			48	4000		0.0336 µM	0.0187 µM		0.45 µM	0.11	4.1 µM
Oc1ccc2c3c1OC1c4[nH]c5c(OCc6ccccc6)cccc5c4C[C@@]4(O)[C@@H](C2)N(CC2CC2)CC[C@]314 (some centres undefined)	1.7 nM	83	0.159 µM	0.0031 µM	0.0025 µM		0.112 µM			51	610		0.258 µM	0.0733 µM		1.7 µM	0.18	9.5 µM
Oc1ccc2c3c1OC1c4[nH]c5cc(-c6ccccc6)ccc5c4C[C@@]4(O)[C@@H](C2)N(CC2CC2)CC[C@]314 (some centres undefined)	21 nM	35	1.28 µM	0.018 µM	0.0142 µM		0.66 µM		2%	71	49		0.632 µM	0.299 µM	36%			
